Measured values taken from ChEMBL document CHEMBL2040781, “Design, synthesis, and biological evaluation of chromone-based p38 MAP kinase inhibitors” (J Med Chem, 2011).
Calls of active or inactive are those of the source. The rule behind the calls is not given here.

Key:
[1] = target: T1, Mitogen-activated protein kinase 14 (Homo sapiens, UniProt Q16539); assay: Inhibition of anisomycin-induced p38alpha MAPK signalling in human MCF7 cells assessed as inhibition of ATF2 activation at 0.5 uM after 30 mins by SDS PAGE analysis; assay type: cell-based
Outline: (§1)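 MCF-7 cells were preincubated with the compound at the indicated doses for 30 min, then stimulated with 10 μg/mL anisomycin for another 30 min. Total cell lysates were resolved by SDS-PAGE and immunoblotted with antibodies against phosphorylated ATF2, p38 and HSP27, with tubulin as the loading control.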

[2] = target: T1, Mitogen-activated protein kinase 14; assay: Inhibition of anisomycin-induced p38alpha MAPK signalling in human MCF7 cells assessed as inhibition of HSP27 activation at 10 uM after 30 mins by SDS PAGE analysis; assay type: cell-based; outline: as §1
[3] = target: T1, Mitogen-activated protein kinase 14; assay: Inhibition of p38alpha phosphorylation in human MCF7 cells at 0.5 to 10 uM after 30 mins by SDS PAGE analysis; assay type: cell-based
Outline: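 MCF-7 cells were preincubated with compound for 30 min, then stimulated with 10 μg/mL anisomycin for another 30 min. Total cell lysates were resolved by SDS-PAGE and immunoblotted for phosphorylated ATF2, p38 and HSP27, with tubulin as the loading control.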

[4] = target: Dual specificity mitogen-activated protein kinase kinase 6 (Homo sapiens) (UniProt P52564); assay: Inhibition of anisomycin-induced MKK6 phosphorylation in human MCF7 cells at 1 to 10 uM after 30 mins by SDS PAGE analysis; assay type: cell-based
[5] = target: T1, Mitogen-activated protein kinase 14; assay: Inhibition of anisomycin-induced p38alpha MAPK signalling in human MCF7 cells assessed as inhibition of ATF2 activation at 10 uM after 30 mins by SDS PAGE analysis; assay type: cell-based; outline: as §1
[6] = test system: MCF7; assay: Effect on p38alpha protein level in human MCF7 cells; assay type: functional, cell-based

T1 sequence (Q16539 whole entry): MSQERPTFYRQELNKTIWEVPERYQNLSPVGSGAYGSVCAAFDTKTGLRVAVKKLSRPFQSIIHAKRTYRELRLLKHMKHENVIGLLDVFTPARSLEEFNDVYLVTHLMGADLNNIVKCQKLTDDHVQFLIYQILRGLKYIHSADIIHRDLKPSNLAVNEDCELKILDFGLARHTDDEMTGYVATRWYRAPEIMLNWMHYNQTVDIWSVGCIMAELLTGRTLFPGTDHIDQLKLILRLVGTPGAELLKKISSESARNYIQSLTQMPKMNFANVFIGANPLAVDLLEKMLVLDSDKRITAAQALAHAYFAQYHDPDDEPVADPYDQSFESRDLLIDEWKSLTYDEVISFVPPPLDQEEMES
Chain of Dual specificity mitogen-activated protein kinase kinase 6 (Homo sapiens) (P52564 whole entry): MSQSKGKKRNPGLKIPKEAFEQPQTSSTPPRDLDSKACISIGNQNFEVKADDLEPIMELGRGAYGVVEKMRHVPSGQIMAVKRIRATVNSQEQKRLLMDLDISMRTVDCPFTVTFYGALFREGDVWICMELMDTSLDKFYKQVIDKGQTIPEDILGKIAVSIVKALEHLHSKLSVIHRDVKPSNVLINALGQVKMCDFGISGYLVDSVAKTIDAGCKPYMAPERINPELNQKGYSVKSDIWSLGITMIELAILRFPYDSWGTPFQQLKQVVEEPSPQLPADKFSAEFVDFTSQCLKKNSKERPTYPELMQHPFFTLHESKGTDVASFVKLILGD

With O=c1c(-c2ccc(F)cc2)c(-c2ccnc(NC3CCCCC3)c2)oc2ccccc12 the inhibition [1] was “Active”, the Imax [2] was “Active” and the inhibition [3] was “Active”. The inhibition [4] was “inactive”, the Imax [5] was “Active” and the Activity [6] was “inactive”.
